Reference: the RNAGym collection of RNA variant scans (doi:10.1126/science.aae0568)
Fewer inactive variants are shown than the library holds.

B1: tRNA (parent)
chain: GUUCCGUUGGCGUAAUGGUAACGCGUCUCCCUCCUAAGGAGAAGACUGCGGGUUCGAGUCCCGUACGGAACG

Variants of: B1
Assay: yeast fitness relative to wild type (ratio to wild type); higher = fitter; tRNA-Arg(CCU), competitive growth, 37 C, YPD
In short: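 The tRNA-Arg(CCU) gene variants were made by chemical synthesis with a 3% per-site mutation rate at 69 sites and inserted at the native genomic locus of Saccharomyces cerevisiae. After pooling, the strains were competed in YPD at 37°C for 24 hours in six parallel replicates. Gene amplicons from the start population and each end population were read by 100-nucleotide paired-end sequencing, and Darwinian fitness relative to wild type was taken from genotype frequency changes. Genotypes needed ≥ 100 starting reads, and estimates < 0.5 were set to 0.5.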

| Variant | yeast fitness |
| --- | --- |
| GUUCGGUUGGCGUAAUGGUAACGCGUCUCCCUCCUAAGGAGAGGACUGCGGGUUCGAGUCCCGUACGGCACG [C5G A43G A69C] | 0.615 |
| GUUCGGUUGGCGUAAUGGUAGCGCGUCUCCGUCCUCAGGAGAAGACUGCGGGUUCGGGUCCUGUACGGAACG [C5G A21G C31G A36C A57G C62U] | 0.586 |
| GUUCGGUUGGCGUAAUGGUAACGCGUCUCCCUCCUAAGGAGACGACUACGGGUUCGAGGCCCGUACGGAACG [C5G A43C G48A U59G] | ≤ 0.5 |
| GUUCGGUUGGCGUAAUGGUUACGCGUCUCCCUCCUAAGGAGAAGACUGCGGGUUCGAGUCCGGUACGGAACG [C5G A20U C62G] | ≤ 0.5 |
| GUUCGGUUGGCGUAAUGGUAGCGCGUCUCCCUACUAAGGAGAAGACUGCGGGUUCGAGUCCCGUACGCUACG [C5G A21G C33A G68C A69U] | ≤ 0.5 |
| GUUCGGUUGGCGUAAUGGUCACGCGUGUCCCUCCUAAGGAGAAGACUGCGGGUUCGAGUCCCGUACUGAACG [C5G A20C C27G G67U] | ≤ 0.5 |
| GUUCGGUUGGCGUAAUGGUAGCGCGUCUCCCCCCUAAGGAGAAGACAGCGGGUUCGAGUCCCGUACGAAACG [C5G A21G U32C U47A G68A] | ≤ 0.5 |
| GUUCGGUUGGCGUAAUGGUAACGCGUCUCCCUCCUCAGGAGGAGACUGCGGGUUCGAGUCCCGUACGGAACG [C5G A36C A42G] | ≤ 0.5 |
| GUUCGGUUGGCGUAAUGGUAUCGCGUCUCCCUCCUAAGGAGAAGACUGCGGGUUCGAGUCCCGUACGGAACG [C5G A21U] | 0.731 |
| GUUCGGUUGGCGUAAUGGUAACGCGUCUCCCUCCUAAGGGGAAGACUGCGGGUUCGAGUCCCGUACGGAACG [C5G A40G] | 0.755 |
| GUUCGGUUGGCGUAAUGGUAACGCGUCUCCCUCCUAAGGUGAAGACUGCGGGUUCGAGUCCCGUACGGAACG [C5G A40U] | 0.876 |
| GUUCGGUUGGCGUAAUGGUAACGCGUCUCCCUCCUAAGGAGAAGUCUGCGGGUUCGUGUCCCGUACGGAACG [C5G A45U A57U] | 0.565 |
| GUUCGGUUGGCGUAAUGGUAGCGCGUCUCCCCCCUAAGGAGAAGACUGCGGGUUCGAGUCCCGUUCGAAACG [C5G A21G U32C A65U G68A] | 0.507 |
| GUUCGGUUGGCGUAAUGGUAGCGCGUCUCCCUCCUAAGGAAAAGACUGCGGGUUCGAGUCCCGUACAGAACG [C5G A21G G41A G67A] | ≤ 0.5 |
| GUUCGGUUGGCGUAAUGGUAUCACGUCUACCUCCUAUGGAGAAGACUGCGGGUUCGAGUCUCGUACGGAACG [C5G A21U G23A C29A A37U C61U] | ≤ 0.5 |
| GUUCGGUUGGCGUAAUGGUAACGCGUCUCCCUCCUAAGGAGUAGACUGCGGGUUCGUGACCCGUACGGCACG [C5G A42U A57U U59A A69C] | ≤ 0.5 |
| GUUCGGUUGGCGUAAUGGUAGCGCGUCUCCCUCCUAAGGAGAAGUCUGCGGGUUCGAGUCCCGUACGGUACG [C5G A21G A45U A69U] | 0.634 |
| GUUCGGUUGGCGUAAUGGUUACGCGUCUCCCUCCUAGGGAGAAGACUGCGGGUUCGAGUCCCGAACGGAACG [C5G A20U A37G U64A] | 0.577 |
| GUUCGGUUGGCGUAAUGGUAACGCGUCUCCCUCCUAAGGAGCAGACUGCGGGUUCGCGUCCCGUACGUAACG [C5G A42C A57C G68U] | ≤ 0.5 |

| Variant | yeast fitness |
| --- | --- |
| GUUCGGUUGGCGUAAUGGUAGCGCGUCUCCCUCCUAAGGAGAAAACUGCGGGUUCGACUCCCGUACGGAACG [C5G A21G G44A G58C] | 0.616 |
| GUUCGGUUGGCGUAAUGGUACCGCGUCUCCCUCCUAAGGAGAAGGCUGCGGGUUCGAGUCCCGUACGAAACG [C5G A21C A45G G68A] | ≤ 0.5 |
| GUUCGGUUGGCGUAAUGGUAACGCGUCUCCCUCCUAAGGAGCAGACUGCGGGUUCGAGUCCCGUACGGAACG [C5G A42C] | 0.814 |
| GUUCGGUUGGCGUAAUGGUAACGCGUCUCCCUCCUAAGGAGUAGACUGCGGGUUCGAGUCCCGUACGGAACG [C5G A42U] | 0.683 |
| GUUCGGUUGGCGUAAUGGUAACGCGUCUCCCUCCUAAGGAGACGACUGCGGGUUCGAGUCCCGUACAGAACG [C5G A43C G67A] | 0.565 |
| GUUCGGUUGGCGUAAUGGUAGCGCGUCUCCCUCCUAAGGAGAAGACUGAGGGUCCGAGUCCCGUGCGGAACG [C5G A21G C49A U54C A65G] | ≤ 0.5 |
| GUUCGGUUGGCGUAAUGGUAUCACGUCUACCUCCUAUGGAGAAGACUGCGGGUUCGGGUCUCGUACGGAACG [C5G A21U G23A C29A A37U A57G C61U] | 0.541 |
| GUUCGGUUGGCGUAAUGGUAUCGCGUCUCCCUCCUAAGGAGAGGACUGCGGGUUCGAGUCCAGUACGGAACG [C5G A21U A43G C62A] | ≤ 0.5 |
| GUUCGGUUGGCGUAAUGGUGACGCGUCUCCCUCCUAAGGAGAAGACUGCGGGUUCGACUCCCGUACGGAACG [C5G A20G G58C] | 0.648 |
| GUUCGGUUGGCGUAAUGGUGACGCGUCUCCCUCCUGAGGAGAAGACUGCGGGUUCGAGUCCCGUAAGGAACG [C5G A20G A36G C66A] | ≤ 0.5 |
| GUUCGGUUGGCGUAAUGGUUACGCGUCUCCCUCCUAAGGAGAAGACUGCGGGUUCGAGUCCCGUACGCAACG [C5G A20U G68C] | ≤ 0.5 |
| GUUCGGUUGGCGUAAUGGUUACGCGUCUCCCUCCUAAGGAGAAGACUGCGCGUUCGAGUCGCGUUCGGACCG [C5G A20U G51C C61G A65U A70C] | 0.565 |
| GUUCGGUUGGCGUAAUGGUACCGCGUCUCCCUCCUAAGGAGAAGACUGCGAGUUCGAAUCCCGUACGGAACG [C5G A21C G51A G58A] | ≤ 0.5 |
| GUUCGGUUGGCGUAAUGGUAGCGCGUGUCCCUCGUAAGGAGACGAGUGCGGGUUCGAGUCCCGUACGGAUCG [C5G A21G C27G C34G A43C C46G A70U] | 0.569 |
| GUUCGGUUGGCGUAAUGGUAACGCGUCUCCCUCCUUAGGAGAAGACUGCGGGUUCGAGUCUCGUACGGAACG [C5G A36U C61U] | ≤ 0.5 |
| GUUCGGUUGGCGUAAUGGUAACGCGUCUCCCUCCUAGGGAGAAGACUGCGGGUUCGAGUCCCGUACGGAACG [C5G A37G] | 0.805 |
| GUUCGGUUGGCGUAAUGGUCACGCGUCCACCUCCUUAGGUGAAGACUGGGGGUUCGAGUCCCCUACGGAUCG [C5G A20C U28C C29A A36U A40U C49G G63C A70U] | 0.579 |
| GUUCGGUUGGCGUAAUGGUCACGUGUCUCCCUCCUAAGGAGAAGACUGCGGGUUCGAGUCCCGUACGGAACG [C5G A20C C24U] | ≤ 0.5 |
